In ChEMBL document CHEMBL1134569, “Synthesis and in vitro and in vivo antimalarial activity of new 4-anilinoquinolines” (J Med Chem, 2001):
Several values for one entry are separate records, joined by “and”; a condition that tells them apart may be missing. Identical values can stand only once.

What was measured:
[1] = Cytotoxicity upon MRC-5 cells (diploid embryonic lung cell line) at 12.5 uM; assay type: cell-based, MRC5; conditions: human
Summary of the method: (§1)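 MRC-5 human diploid embryonic lung cells seeded at 5000/well, washed after 24 h, then given 2-fold drug dilutions in RPMI + 5% FCS (final DMSO below 0.5%). Incubated at 37 °C, 5% CO₂, for 7 days. MTT read-out at 540 nm, scored as percent absorbance reduction versus untreated controls.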

[2] = Cytotoxicity upon MPMs (mouse peritoneal macrophages) at 3.1 uM conc.;NT=No Toxicity
Summary of the method: (§2)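 Mouse peritoneal macrophages harvested 48 h after potato-starch stimulation and seeded at 30000 cells/well. After 24 h, washed and exposed to 2-fold drug dilutions in RPMI + 5% FCS (final DMSO below 0.5%) at 37 °C, 5% CO₂, for 7 days. Toxicity scored microscopically as toxic or not versus untreated controls.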

[3] = Cytotoxicity upon MRC-5 cells (diploid embryonic lung cell line) at 6.3 uM; assay type: cell-based, MRC5; conditions: human; summary of the method: as §1
[4] = Cytotoxicity upon MPMs (mouse peritoneal macrophages) at 6.3 uM; summary of the method: as §2
[5] = Cytotoxicity upon MPMs (mouse peritoneal macrophages) at 12.5 uM conc.;NT=No Toxicity; summary of the method: as §2
Plasmodium falciparum = assay: Inhibitory activity against chloroquine-resistant Plasmodium falciparum FcB1R; assay type: functional, organism-based
[6] = Cytotoxicity upon MRC-5 cells (diploid embryonic lung cell line) at 3.1 uM; assay type: cell-based, MRC5; conditions: human; summary of the method: as §1
[7] = Cytotoxicity upon MPMs (mouse peritoneal macrophages) at 32 uM; summary of the method: as §2
[8] = Cytotoxicity upon MPMs (mouse peritoneal macrophages) at 8 uM; summary of the method: as §2
[9] = Cytotoxicity upon MPMs (mouse peritoneal macrophages) at 2 uM; summary of the method: as §2
[10] = Cytotoxicity upon MRC-5 cells (diploid embryonic lung cell line) at 1 uM; assay type: cell-based, MRC5; conditions: human; summary of the method: as §1
[11] = Cytotoxicity upon MRC-5 cells (diploid embryonic lung cell line) at 32 uM; assay type: cell-based, MRC5; conditions: human; summary of the method: as §1
[12] = Cytotoxicity upon MRC-5 cells (diploid embryonic lung cell line) at 8 uM; assay type: cell-based, MRC5; conditions: human; summary of the method: as §1

Row | SMILES | cytotoxicity at 12.5 µM [1] [%] | NT [2] | cytotoxicity at 6.3 µM [3] [%] | NT [4] | NT [5] | IC50 (Plasmodium falciparum; Plasmodium falciparum) [nM] | cytotoxicity at 3.1 µM [6] [%] | Cytotoxicity [7] | Cytotoxicity [8] | NT [9] | cytotoxicity at 1 µM [10] [%] | cytotoxicity at 32 µM [11] [%] | cytotoxicity at 8 µM [12] [%] | IC50 (Plasmodium falciparum)
1 | CC(C)(C)NCC(=O)Nc1cc(CO)cc(Nc2ccnc3cc(Cl)ccc23)c1 | 0 | Cytotoxicity upon MPMs at 6.3 uM | 0 | Cytotoxicity upon MPMs at 6.3 uM | Cytotoxicity upon MPMs at 6.3 uM | 50.9 | 0 | – | – | – | – | – | – | –
2 | O=C(CN1CCCCC1)Nc1cc(CN2CCCC2)cc(Nc2ccnc3cc(Cl)ccc23)c1 | – | – | – | – | – | 6.9 | – | Cytotoxicity upon MPMs at 32 uM | Cytotoxicity upon MPMs at 32 uM | Cytotoxicity upon MPMs at 2 uM | 0 | 100 | 100 | –
3 | CN1CCN(Cc2cc(NC(=O)CN3CCCCC3)cc(Nc3ccnc4cc(Cl)ccc34)c2)CC1 | – | – | – | – | – | 7.5 | – | Cytotoxicity upon MPMs at 32 uM | Cytotoxicity upon MPMs at 32 uM | Cytotoxicity upon MPMs at 2 uM | 0 | 83 | 80 | –
4 | O=C(CN1CCCCC1)Nc1cc(CN2CCN(Cc3ccccc3)CC2)cc(Nc2ccnc3cc(Cl)ccc23)c1 | – | – | – | – | – | 13 | – | Cytotoxicity upon MPMs at 32 uM | Cytotoxicity upon MPMs at 32 uM | Cytotoxicity upon MPMs at 2 uM | 0 | 100 | 100 | –
5 | O=C(CN1CCCCC1)Nc1cc(CNCCN2CCCC2)cc(Nc2ccnc3cc(Cl)ccc23)c1 | – | – | – | – | – | 10.2 | – | Cytotoxicity upon MPMs at 32 uM | – | Cytotoxicity upon MPMs at 2 uM | – | 100 | 100 | 6.6 nM and 7.9 nM
6 | O=C(CN1CCCCC1)Nc1cc(CNCc2ccc(C(F)(F)F)cc2)cc(Nc2ccnc3cc(Cl)ccc23)c1 | – | – | – | – | – | 5.5 | – | Cytotoxicity upon MPMs at 32 uM | Cytotoxicity upon MPMs at 32 uM | Cytotoxicity upon MPMs at 2 uM | 0 | 100 | 100 | –
7 | O=C(CNCc1ccccc1)Nc1cc(CO)cc(Nc2ccnc3cc(Cl)ccc23)c1 | 0 | Cytotoxicity upon MPMs at 6.3 uM | 0 | Cytotoxicity upon MPMs at 6.3 uM | Cytotoxicity upon MPMs at 6.3 uM | 193 | 0 | – | – | – | – | – | – | –
8 | O=CNc1cc(CO)cc(Nc2ccnc3cc(Cl)ccc23)c1 | 0 | Cytotoxicity upon MPMs at 6.3 uM | 0 | Cytotoxicity upon MPMs at 6.3 uM | Cytotoxicity upon MPMs at 6.3 uM | 360 | 0 | – | – | – | – | – | – | –
9 | Nc1ccn(CC(=O)Nc2cc(CO)cc(Nc3ccnc4cc(Cl)ccc34)c2)n1 | 0 | Cytotoxicity upon MPMs at 6.3 uM | 0 | Cytotoxicity upon MPMs at 6.3 uM | Cytotoxicity upon MPMs at 6.3 uM | 806 | 0 | – | – | – | – | – | – | –
10 | CN1CCN(CC(=O)Nc2cc(CO)cc(Nc3ccnc4cc(Cl)ccc34)c2)CC1 | 0 | Cytotoxicity upon MPMs at 6.3 uM | 0 | Cytotoxicity upon MPMs at 6.3 uM | Cytotoxicity upon MPMs at 6.3 uM | 344 | 0 | – | – | – | – | – | – | –
11 | O=C(CN1CCOCC1)Nc1cc(CO)cc(Nc2ccnc3cc(Cl)ccc23)c1 | 0 | Cytotoxicity upon MPMs at 6.3 uM | 0 | Cytotoxicity upon MPMs at 6.3 uM | Cytotoxicity upon MPMs at 6.3 uM | > 1000 | 0 | – | – | – | – | – | – | –
12 | O=C(CN1CCC(O)CC1)Nc1cc(CO)cc(Nc2ccnc3cc(Cl)ccc23)c1 | 0 | – | 0 | – | – | 1050 | 0 | – | – | – | – | – | – | –
13 | O=C(CN1CCCCC1)Nc1cc(CN2CCN(C(c3ccccc3)c3ccccc3)CC2)cc(Nc2ccnc3cc(Cl)ccc23)c1 | – | – | – | – | – | 12.5 | – | Cytotoxicity upon MPMs at 32 uM | Cytotoxicity upon MPMs at 32 uM | Cytotoxicity upon MPMs at 2 uM | 87 | 98 | 97 | –
14 | O=C(CN1CCCCC1)Nc1cc(CNC(c2ccccc2)c2ccccc2)cc(Nc2ccnc3cc(Cl)ccc23)c1 | – | – | – | – | – | 9.1 | – | Cytotoxicity upon MPMs at 32 uM | Cytotoxicity upon MPMs at 32 uM | Cytotoxicity upon MPMs at 2 uM | 0 | 100 | 100 | –
15 | O=C(CNCc1ccc(Cl)cc1)Nc1cc(CO)cc(Nc2ccnc3cc(Cl)ccc23)c1 | 0 | – | 0 | – | – | 855 | 0 | – | – | – | – | – | – | –
16 | O=C(CN1CCc2ccccc2C1)Nc1cc(CO)cc(Nc2ccnc3cc(Cl)ccc23)c1 | 0 | – | 0 | – | – | 1450 | 0 | – | – | – | – | – | – | –
17 | O=C(CN1CCCCC1)Nc1cc(CN2CCN(Cc3ccc([N+](=O)[O-])cc3)CC2)cc(Nc2ccnc3cc(Cl)ccc23)c1 | – | – | – | – | – | 13.2 | – | Cytotoxicity upon MPMs at 32 uM | Cytotoxicity upon MPMs at 32 uM | Cytotoxicity upon MPMs at 2 uM | 0 | 100 | 99 | –
18 | O=C(CN1CCCCC1)Nc1cc(CNc2ccccc2)cc(Nc2ccnc3cc(Cl)ccc23)c1 | – | – | – | – | – | 21.2 | – | Cytotoxicity upon MPMs at 32 uM | Cytotoxicity upon MPMs at 32 uM | Cytotoxicity upon MPMs at 2 uM | 0 | 100 | 100 | –
19 | O=C(CN1CCCCC1)Nc1cc(CN2CCN(c3ccccc3)CC2)cc(Nc2ccnc3cc(Cl)ccc23)c1 | – | – | – | – | – | 5.5 | – | Cytotoxicity upon MPMs at 32 uM | Cytotoxicity upon MPMs at 32 uM | Cytotoxicity upon MPMs at 2 uM | 0 | 100 | 100 | –
20 | CC(C)(C)NCc1cc(NC(=O)CN2CCCCC2)cc(Nc2ccnc3cc(Cl)ccc23)c1 | – | – | – | – | – | 3.7 | – | Cytotoxicity upon MPMs at 32 uM | Cytotoxicity upon MPMs at 32 uM | Cytotoxicity upon MPMs at 2 uM | 0 | 100 | 100 | –
21 | O=C(CN1CCCCC1)Nc1cc(CN2CCC(O)CC2)cc(Nc2ccnc3cc(Cl)ccc23)c1 | – | – | – | – | – | 6.5 | – | Cytotoxicity upon MPMs at 32 uM | Cytotoxicity upon MPMs at 32 uM | Cytotoxicity upon MPMs at 2 uM | 0 | 100 | 100 | –
22 | O=C(CN1CCCCC1)Nc1cc(CNCc2ccccc2)cc(Nc2ccnc3cc(Cl)ccc23)c1 | – | – | – | – | – | 8.5 | – | Cytotoxicity upon MPMs at 32 uM | Cytotoxicity upon MPMs at 32 uM | Cytotoxicity upon MPMs at 2 uM | 96 | 100 | 100 | –
23 | O=C(CN1CCCCC1)Nc1cc(CN2CCN(CCO)CC2)cc(Nc2ccnc3cc(Cl)ccc23)c1 | – | – | – | – | – | 11.5 | – | Cytotoxicity upon MPMs at 32 uM | Cytotoxicity upon MPMs at 32 uM | Cytotoxicity upon MPMs at 2 uM | 0 | 100 | 100 | –
24 | O=C(CN1CCCCC1)Nc1cc(CN2CCN(Cc3ccc4c(c3)OCO4)CC2)cc(Nc2ccnc3cc(Cl)ccc23)c1 | – | – | – | – | – | 6.9 | – | Cytotoxicity upon MPMs at 32 uM | Cytotoxicity upon MPMs at 32 uM | Cytotoxicity upon MPMs at 2 uM | 86 | 100 | 99 | –
25 | COc1ccc(CN2CCN(Cc3cc(NC(=O)CN4CCCCC4)cc(Nc4ccnc5cc(Cl)ccc45)c3)CC2)cc1 | – | – | – | – | – | 11 | – | Cytotoxicity upon MPMs at 32 uM | Cytotoxicity upon MPMs at 32 uM | Cytotoxicity upon MPMs at 2 uM | 50 | 100 | 100 | –
26 | O=C(CN1CCCCC1)Nc1cc(CN2CCN(Cc3ccc(Cl)cc3)CC2)cc(Nc2ccnc3cc(Cl)ccc23)c1 | – | – | – | – | – | 11.5 | – | Cytotoxicity upon MPMs at 32 uM | Cytotoxicity upon MPMs at 32 uM | Cytotoxicity upon MPMs at 2 uM | 0 | 100 | 100 | –
27 | CN(C)CCN(C)Cc1cc(NC(=O)CN2CCCCC2)cc(Nc2ccnc3cc(Cl)ccc23)c1 | – | – | – | – | – | 5 | – | Cytotoxicity upon MPMs at 32 uM | Cytotoxicity upon MPMs at 32 uM | Cytotoxicity upon MPMs at 2 uM | 43 | 100 | 100 | –
